“And” between values parts separate entries of the source, which are not always exact repeats. Identical values can stand only once.

Data set [1] concerns Blood. Nature of the data set: Biodistribution in blood of NMRI mouse at 185 KBq, iv after 4 hrs. The following applies: in vivo. The format is ADME, organism-based.
The test system of data set [2] is Blood. Nature of the data set: Biodistribution in blood of NMRI mouse at 185 KBq, iv after 24 hrs. It is filed as ADME, organism-based. Particulars: in vivo.
A short description of data set [3]: Biodistribution in carcass of NMRI mouse at 185 KBq, iv after 30 mins. It is filed as ADME, organism-based. Particulars: in vivo, 0.5 h.
The test system of data set [4] is Urinary bladder. As to the kind of experiment: Biodistribution in bladder of NMRI mouse at 185 KBq, iv after 30 mins. The format is ADME, organism-based. Particulars: in vivo, 0.5 h.
The subject of data set [5] is Urinary bladder. Nature of the data set: Biodistribution in bladder of NMRI mouse at 185 KBq, iv after 4 hrs. It is filed as ADME, organism-based. The following applies: in vivo.
The test system of data set [6] is Urinary bladder. Nature of the data set: Biodistribution in bladder of NMRI mouse at 185 KBq, iv after 24 hrs. It is filed as ADME, organism-based. The following applies: in vivo.
In data set [7] the test system is Kidney. As to the kind of experiment: Biodistribution in kidney of NMRI mouse at 185 KBq, iv after 30 mins. It is filed as ADME, organism-based. Particulars: in vivo, 0.5 h.
Data set [8] relates to Kidney. As to the kind of experiment: Biodistribution in kidney of NMRI mouse at 185 KBq, iv after 4 hrs. It is filed as ADME, organism-based. Particulars: in vivo.
Data set [9] concerns Kidney. Nature of the data set: Biodistribution in kidney of NMRI mouse at 185 KBq, iv after 24 hrs. The format is ADME, organism-based. Particulars: in vivo.
Data set [10] concerns Liver. Nature of the data set: Biodistribution in liver of NMRI mouse at 185 KBq, iv after 30 mins. It is filed as ADME, organism-based. Particulars: in vivo, 0.5 h.
In data set [11] the test system is Liver. Nature of the data set: Biodistribution in liver of NMRI muse at 185 KBq, iv after 4 hrs. The format is ADME, organism-based. The following applies: mouse, in vivo.
Data set [12] deals with Liver. As to the kind of experiment: Biodistribution in liver of NMRI mouse at 185 KBq, iv after 24 hrs. It is filed as ADME, organism-based. The following applies: in vivo.
Data set [13] can be described thus: Biodistribution in spleen + pancreas of NMRI mouse at 185 KBq, iv after 30 mins. The format is ADME, organism-based. The following applies: in vivo, 0.5 h.
Data set [14] is described as follows: Biodistribution in spleen + pancreas of NMRI mouse at 185 KBq, iv after 24 hrs. It is filed as ADME, organism-based. Particulars: in vivo.
The test system of data set [15] is Lung. Nature of the data set: Biodistribution in lung of NMRI mouse at 185 KBq, iv after 24 hrs. The format is ADME, organism-based. The following applies: in vivo.
Data set [16] is described as follows: Biodistribution in intestine + faeces of NMRI mouse at 185 KBq, iv after 30 mins. The following applies: in vivo, 0.5 h. It is filed as ADME, organism-based.
The nature of data set [17]: Biodistribution in intestine + faeces of NMRI mouse at 185 KBq, iv after 4 hrs. The format is ADME, organism-based. The following applies: in vivo.
Data set [18] is described as follows: Biodistribution in intestine + faeces of NMRI mouse at 185 KBq, iv after 24 hrs. It is filed as ADME, organism-based. The following applies: in vivo.
The subject of data set [19] is Brain. Nature of the data set: Biodistribution in brain of NMRI mouse at 185 KBq, iv after 30 mins. The format is ADME, organism-based. Particulars: in vivo, 0.5 h.
For data set [20], the system named is Brain. Nature of the data set: Biodistribution in brain of NMRI mouse at 185 KBq, iv after 4 hrs. The format is ADME, organism-based. Particulars: in vivo.
The subject of data set [21] is Brain. As to the kind of experiment: Biodistribution in brain of NMRI mouse at 185 KBq, iv after 24 hrs. It is filed as ADME, organism-based. Particulars: in vivo.
Data set [22] has as its system Blood. Nature of the data set: Biodistribution in blood of NMRI mouse at 185 KBq, iv after 30 mins. It is filed as ADME, organism-based. Particulars: in vivo, 0.5 h.
A short description of data set [23]: Biodistribution in carcass of NMRI mouse at 185 KBq, iv after 4 hrs. The format is ADME, organism-based. The following applies: in vivo.
Data set [24] is described as follows: Biodistribution in carcass of NMRI mouse at 185 KBq, iv after 24 hrs. Particulars: in vivo. The format is ADME, organism-based.
Data set [25] can be described thus: Partition coefficient, log P of the compound. The following applies: octanol/water. It is filed as physicochemical. The procedure, abridged:
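Octanol/buffer partitioning against 0.025 M phosphate buffer, pH 7.4; log P reported as mean ± deviation of n = 6 determinations.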

By logP is commonly meant the decadic logarithm of the partition coefficient of the neutral form, usually between octanol and water. Low readings indicate lower lipophilicity, high ones higher lipophilicity. With `Cc1cc(O)c2c(=O)c3c(O)cc(O)c4c5c(O)c([123I])c(O)c6c(=O)c7c(O)cc(C(=O)O)c8c1c2c(c34)c(c78)c65`, the Drug uptake in [1] is 1.6 %ID and 0.6 % ID/g; in [2], 0.1 %ID; in [3] it was 13.2 %ID; in data set [4] it was 0.3 %ID; in data set [5], 7.1 %ID; in [6], 21.1 %ID. The Drug uptake was 2.9 %ID and 4.4 % ID/g in data set [7]; 2.6 %ID and 4.8 % ID/g in [8]; 1 %ID and 1.9 % ID/g in [9]; 64.4 %ID and 33.7 % ID/g in data set [10]; 22.4 %ID and 13.2 % ID/g in data set [11]; 4.7 %ID and 2.7 % ID/g in data set [12]. The Drug uptake was 1.3 %ID and 3.9 % ID/g in data set [13]; 0.2 %ID and 0.5 % ID/g in data set [14]; 0.1 %ID and 0.2 % ID/g in [15]; 13.2 %ID in [16]; 50.5 %ID in data set [17]; 69.4 %ID in data set [18]. Besides, the Drug uptake was 0 %ID in data set [19]; 0 %ID in [20]; 0 %ID in [21]; 3.3 %ID and 1.3 % ID/g in data set [22]; 10.3 %ID in [23]; 2.8 %ID in data set [24]. The logP in [25] turned out to be 1.47.

Consider `Cc1cc(O)c2c(=O)c3c(O)cc(O)c4c5c(O)c([123I])c(O)c6c(=O)c7c(O)cc(C)c8c1c2c(c34)c(c78)c65`, for which the Drug uptake in data set [1] worked out at 28.2 % ID/g.

For the origin of these results see ChEMBL document CHEMBL1145371, “Synthesis and preliminary evaluation of mono-[123I]iodohypericin monocarboxylic acid as a necrosis avid imaging agent” (Bioorg Med Chem Lett, 2007).
